# Measured values as given in ChEMBL document CHEMBL4732199, “Potent and orally bioavailable CDK8 inhibitors: Design, synthesis, structure-activity relationship analysis and biological evaluation” (Eur J Med Chem, 2021).
# Experiments:
# MOLM-13 = experiment: Growth inhibition human MOLM-13 cells after 72 hrs by resazurin or MTT assay; assay type: functional
# Outline: (§1)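 Tumour cell lines kept in RPMI-1640, DMEM or MEM with 10% FBS at 37 °C, 5% CO2, mycoplasma-free. Exposure lasted 72 h. Viability was read by MTT for adherent solid-tumour lines and by resazurin for suspension leukaemia lines. GI50 came from nonlinear regression, given as mean ± standard deviation of at least two replicates unless stated otherwise.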
# [1] = Oral bioavailability in Sprague-Dawley rat at 20 mg/kg measured up to 24 hrs by LC-MS/MS analysis; assay type: ADME, organism-based; conditions: in vivo
# KG-1a = experiment: Growth inhibition human KG-1a cells after 72 hrs by resazurin or MTT assay; assay type: functional; outline: as §1
# [2] = Toxicity in BALB/c mouse assessed as increase in dead splenocytes at 70 mg/kg, po administered once daily for 7 days and measured on day 15 by flow cytometric analysis; assay type: organism-based; conditions: in vivo, 168 h, time 7 day
# [3] = Toxicity in BALB/c mouse assessed as vasculitis in blood vessels at 70 mg/kg, po administered once daily for 7 days and measured on day 15; assay type: organism-based; conditions: in vivo, 168 h, time 7 day
# [4] = target: Glycogen synthase kinase-3 beta (Homo sapiens, UniProt P49841); experiment: Inhibition of human GSKbeta H350L mutant (2 to 3nd residues) using YRRAAVPPSPSLSRHSSPHQS(p) EDEEE as substrate incubated for 40 mins in presence of [gamma-33P]-ATP by scintillation counting method
# Outline: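 Outsourced radioisotope (HotSpot) kinase assay run by a contract lab, with ATP at the kinase's Km(ATP). The IC50 was converted to an apparent Ki by the Cheng-Prusoff equation, Ki = IC50/(1+[ATP]/Km(ATP)), using the experimentally determined Km(ATP).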
# [5] = Toxicity in BALB/c mouse assessed as infiltration of inflammatory cells at 70 mg/kg, po administered once daily for 7 days and measured on day 15; assay type: organism-based; conditions: in vivo, 168 h, time 7 day
# [6] = Growth inhibition human PL-21 cells after 72 hrs by resazurin or MTT assay; assay type: functional, PL21; outline: as §1
# [7] = AUC in Sprague-Dawley rat at 20 mg/kg, po measured up to 24 hrs by LC-MS/MS analysis; assay type: ADME, organism-based; set-up: route oral, dose 20 mg/kg, time <=24; conditions: in vivo
# PANC-1 = experiment: Growth inhibition human PANC-1 cells after 72 hrs by resazurin or MTT assay; assay type: functional; outline: as §1
# T47D = experiment: Growth inhibition human T47D cells after 72 hrs by resazurin or MTT assay; assay type: functional; outline: as §1
# [8] = Cmax in Sprague-Dawley rat at 20 mg/kg, po measured up to 24 hrs by LC-MS/MS analysis; assay type: ADME, organism-based; set-up: route oral, dose 20 mg/kg, time <=24; conditions: in vivo
# U-937 = experiment: Growth inhibition human U-937 cells after 72 hrs by resazurin or MTT assay; assay type: functional; outline: as §1
# [9] = Clearance in Sprague-Dawley rat at 5 mg/kg, iv measured up to 24 hrs by LC-MS/MS analysis; assay type: ADME, organism-based; conditions: in vivo
# MV4-11 = experiment: Growth inhibition of human MV4-11 cells after 72 hrs by resazurin staining based assay; assay type: functional
# Outline: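 MV4-11 leukaemia cells grown in medium with 10% FBS at 37 °C, 5% CO2. Growth was read by a 72-h resazurin viability assay. GI50 was obtained by nonlinear regression and reported as mean ± standard deviation of at least two replicates.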
# [10] = Toxicity in BALB/c mouse assessed as B cells at 70 mg/kg, po administered once daily for 7 days and measured on day 15 by flow cytometric analysis; assay type: organism-based; conditions: in vivo, 168 h, time 7 day
# A2780 = experiment: Growth inhibition human A2780 cells after 72 hrs by resazurin or MTT assay; assay type: functional; outline: as §1
# [11] = Toxicity in BALB/c mouse assessed as pathological alterations in left femora at 70 mg/kg, po administered once daily for 7 days and measured on day 15; assay type: organism-based; conditions: in vivo, 168 h, time 7 day
# [12] = Toxicity in BALB/c mouse assessed as monocytes at 70 mg/kg, po administered once daily for 7 days and measured on day 15 by flow cytometric analysis; assay type: organism-based; conditions: in vivo, 168 h, time 7 day
# [13] = Half life in Sprague-Dawley rat at 20 mg/kg, po measured up to 24 hrs by LC-MS/MS analysis; assay type: ADME, organism-based; conditions: in vivo
# MDA-MB-453 = experiment: Growth inhibition human MDA-MB-453 cells after 72 hrs by resazurin or MTT assay; assay type: functional; outline: as §1
# [14] = Toxicity in BALB/c mouse assessed as macrophages at 70 mg/kg, po administered once daily for 7 days and measured on day 15 by flow cytometric analysis; assay type: organism-based; conditions: in vivo, 168 h, time 7 day
# NB-4 = experiment: Growth inhibition human NB4 cells after 72 hrs by resazurin or MTT assay; assay type: functional; outline: as §1
# THP-1 = experiment: Growth inhibition human THP1 cells after 72 hrs by resazurin or MTT assay; assay type: functional; outline: as §1
# [15] = Tmax in Sprague-Dawley rat at 5 mg/kg, iv measured up to 24 hrs by LC-MS/MS analysis; assay type: ADME, organism-based; conditions: in vivo
# KG-1 = experiment: Growth inhibition human KG-1 cells after 72 hrs by resazurin or MTT assay; assay type: functional; outline: as §1
# [16] = Half life in Sprague-Dawley rat at 5 mg/kg, iv measured up to 24 hrs by LC-MS/MS analysis; assay type: ADME, organism-based; conditions: in vivo
# [17] = Cmax in Sprague-Dawley rat at 5 mg/kg, iv measured up to 24 hrs by LC-MS/MS analysis; assay type: ADME, organism-based; set-up: route intravenous, dose 5 mg/kg, time <=24; conditions: in vivo
# Kasumi 1 = experiment: Growth inhibition human Kasumi-1 cells after 72 hrs by resazurin or MTT assay; assay type: functional; outline: as §1
# CDK8/Cyclin C = CDK8/Cyclin C (Homo sapiens, UniProt P49336); experiment: Inhibition of CDK8/cyclin C (unknown origin) using RBER-IRStide as substrate incubated for 60 mins in presence of [gamma33P]ATP by scintillation counting method; assay type: protein-complex assay
# MCF7 = experiment: Growth inhibition human MCF7 cells after 72 hrs by resazurin or MTT assay; assay type: functional; outline: as §1
# [18] = Toxicity in BALB/c mouse assessed as increase in number of alveolar macrophages at 70 mg/kg, po administered once daily for 7 days and measured on day 15; assay type: organism-based; conditions: in vivo, 168 h, time 7 day
# HCT-116 = experiment: Growth inhibition human HCT-116 cells after 72 hrs by resazurin or MTT assay; assay type: functional; outline: as §1
# [19] = Toxicity in BALB/c mouse assessed as pathological alterations in lung at 70 mg/kg, po administered once daily for 7 days and measured on day 15; assay type: organism-based; conditions: in vivo, 168 h, time 7 day
# [20] = Toxicity in BALB/c mouse assessed as dendritic cells at 70 mg/kg, po administered once daily for 7 days and measured on day 15 by flow cytometric analysis; assay type: organism-based; conditions: in vivo, 168 h, time 7 day
# COLO 205 = experiment: Growth inhibition human COLO 205 cells after 72 hrs by resazurin or MTT assay; assay type: functional; outline: as §1
# [21] = Growth inhibition human WI38 cells after 72 hrs by resazurin or MTT assay; assay type: cell-based; conditions: WI-38 cells
# [22] = Toxicity in BALB/c mouse assessed as granulocytes at 70 mg/kg, po administered once daily for 7 days and measured on day 15 by flow cytometric analysis; assay type: organism-based; conditions: in vivo, 168 h, time 7 day
# [23] = Toxicity in BALB/c mouse assessed as destruction of vessel walls at 70 mg/kg, po administered once daily for 7 days and measured on day 15; assay type: organism-based; conditions: in vivo, 168 h, time 7 day
# MDA-MB-231 = experiment: Growth inhibition human MDA-MB-231 cells after 72 hrs by resazurin or MTT assay; assay type: functional; outline: as §1
# [24] = AUC in Sprague-Dawley rat at 5 mg/kg, iv measured up to 24 hrs by LC-MS/MS analysis; assay type: ADME, organism-based; set-up: route intravenous, dose 5 mg/kg, time <=24; conditions: in vivo
# CDK8/Cyclin C, sequence (P49336 whole entry): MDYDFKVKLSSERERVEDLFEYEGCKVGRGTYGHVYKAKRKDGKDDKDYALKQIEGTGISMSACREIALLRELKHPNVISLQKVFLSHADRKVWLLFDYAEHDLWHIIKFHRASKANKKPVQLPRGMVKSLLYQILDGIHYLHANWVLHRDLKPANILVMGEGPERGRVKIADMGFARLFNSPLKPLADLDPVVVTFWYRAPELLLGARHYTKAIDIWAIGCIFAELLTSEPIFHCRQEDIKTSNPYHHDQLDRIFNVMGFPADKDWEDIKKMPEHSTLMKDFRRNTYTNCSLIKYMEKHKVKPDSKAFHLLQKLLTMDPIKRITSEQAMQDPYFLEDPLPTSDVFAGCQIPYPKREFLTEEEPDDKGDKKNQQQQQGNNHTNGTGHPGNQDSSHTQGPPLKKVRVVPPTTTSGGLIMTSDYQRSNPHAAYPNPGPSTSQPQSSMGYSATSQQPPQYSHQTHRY
# CDK8/Cyclin C, sequence (P24863 whole entry, further chain): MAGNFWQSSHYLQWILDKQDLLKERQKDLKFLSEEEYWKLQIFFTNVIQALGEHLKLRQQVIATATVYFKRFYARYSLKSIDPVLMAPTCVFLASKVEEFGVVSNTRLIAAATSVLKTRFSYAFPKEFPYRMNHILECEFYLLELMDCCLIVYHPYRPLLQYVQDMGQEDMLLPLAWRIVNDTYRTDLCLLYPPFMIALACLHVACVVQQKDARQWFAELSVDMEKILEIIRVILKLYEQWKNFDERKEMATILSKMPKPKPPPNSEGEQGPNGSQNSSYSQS
# Glycogen synthase kinase-3 beta, sequence (P49841 whole entry): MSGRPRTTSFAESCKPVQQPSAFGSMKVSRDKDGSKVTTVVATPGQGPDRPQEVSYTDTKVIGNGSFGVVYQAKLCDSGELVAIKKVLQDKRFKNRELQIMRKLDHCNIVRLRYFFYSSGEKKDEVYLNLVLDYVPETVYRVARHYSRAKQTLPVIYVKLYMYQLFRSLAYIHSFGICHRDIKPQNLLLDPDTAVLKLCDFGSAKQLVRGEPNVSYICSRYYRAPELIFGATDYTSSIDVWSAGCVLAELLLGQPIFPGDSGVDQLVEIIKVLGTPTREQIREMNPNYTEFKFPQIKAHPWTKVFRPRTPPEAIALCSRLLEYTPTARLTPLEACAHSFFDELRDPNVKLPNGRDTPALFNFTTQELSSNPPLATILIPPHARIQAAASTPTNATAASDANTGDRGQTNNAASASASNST
structure (smiles),measurement,setting,value
Cn1cc(-c2ccc(-c3cncc(Cl)c3N3CCC4(CCNC4=O)CC3)cc2)cn1,GI50,MOLM-13,2.8 µM
same,bioavailability,[1],41%
same,GI50,KG-1a,32.71 µM
same,Activity,[2],Non-Toxic
same,Activity,[3],Toxic
same,Ki,[4],0.345 µM
same,Activity,[5],Toxic
same,GI50,[6],13.8 µM
same,AUC at 24 h,[7],17.5 µM·h
same,GI50,PANC-1,0.55 µM
same,GI50,T47D,15.1 µM
same,Cmax,[8],4.06 µM
same,GI50,U-937,22.4 µM
same,clearance,[9],20 mL/min/kg
same,GI50,MV4-11,0.03 µM
same,Activity,[10],Non-Toxic
same,GI50,A2780,35.9 µM
same,Activity,[11],Toxic
same,Activity,[12],Non-Toxic
same,half-life,[13],254 min
same,GI50,MDA-MB-453,43.1 µM
same,Activity,[14],Non-Toxic
same,GI50,NB-4,> 50 µM
same,GI50,THP-1,> 50 µM
same,Tmax,[15],4.2 min
same,GI50,KG-1,19.98 µM
same,half-life,[16],64.8 min
same,Cmax,[17],10.6 µM
same,GI50,Kasumi 1,37 µM
same,Ki,CDK8/Cyclin C,0.009 µM
same,GI50,MCF7,> 50 µM
same,Activity,[18],Toxic
same,GI50,HCT-116,46.2 µM
same,Activity,[19],Toxic
same,Activity,[20],Non-Toxic
same,GI50,COLO 205,37.7 µM
same,GI50 at 72 h,[21],> 50 µM
same,Activity,[22],Non-Toxic
same,Activity,[23],Toxic
same,GI50,MDA-MB-231,29.9 µM
same,AUC at 24 h,[24],10.5 µM·h
O=C1NCCC12CCN(c1c(Cl)cncc1-c1cc3ccccc3o1)CC2,GI50,MOLM-13,6.18 µM
same,bioavailability,[1],38%
same,GI50,KG-1a,19.55 µM
same,Activity,[2],Non-Toxic
same,Activity,[3],Non-Toxic
same,Ki,[4],0.004 µM
same,Activity,[5],Non-Toxic
same,GI50,[6],25.4 µM
same,AUC at 24 h,[7],14.6 µM·h
same,GI50,PANC-1,> 50 µM
same,GI50,T47D,16.2 µM
same,Cmax,[8],2.77 µM
same,GI50,U-937,1.36 µM
same,clearance,[9],23.2 mL/min/kg
same,GI50,MV4-11,0.36 µM
same,Activity,[10],Non-Toxic
same,GI50,A2780,21.4 µM
same,Activity,[11],Non-Toxic
same,Activity,[12],Non-Toxic
same,half-life,[13],134 min
same,GI50,MDA-MB-453,23.3 µM
same,Activity,[14],Non-Toxic
same,GI50,NB-4,40.8 µM
same,GI50,THP-1,> 50 µM
same,Tmax,[15],2.4 min
same,GI50,KG-1,7.13 µM
same,half-life,[16],54 min
same,Cmax,[17],14.4 µM
same,GI50,Kasumi 1,> 50 µM
same,Ki,CDK8/Cyclin C,0.014 µM
same,GI50,MCF7,> 50 µM
same,Activity,[18],Non-Toxic
same,GI50,HCT-116,40.6 µM
same,Activity,[19],Non-Toxic
same,Activity,[20],Non-Toxic
same,GI50,COLO 205,> 50 µM
same,GI50 at 72 h,[21],48.1 µM
same,Activity,[22],Non-Toxic
same,Activity,[23],Non-Toxic
same,GI50,MDA-MB-231,40.7 µM
same,AUC at 24 h,[24],9.7 µM·h
